{"source": "ChEMBL document CHEMBL1811848", "about": "(Bioorg Med Chem Lett, 2011)", "key": {"Rattus norvegicus [1]": {"test_system": "Rattus norvegicus", "assay": "Toxicity in male Wistar rat assessed as […] level at 3 mg/kg, po measured after 28 days (reference value: 243.88 +/- 20.34 U/L)", "type": "organism-based", "parameters": "dose 3 mg/kg, route oral", "details": "in vivo, 672 h"}, "Rattus norvegicus [2]": {"test_system": "Rattus norvegicus", "assay": "Toxicity in female Wistar rat assessed as heart to body weight ratio at 3 mg/kg, po measured after 28 days (reference value: 0.403 +/- 0.010)", "type": "organism-based", "parameters": "dose 3 mg/kg, route oral", "details": "in vivo, 672 h"}, "Mus musculus [3]": {"test_system": "Mus musculus", "assay": "Hypolipidemic activity in db/db mouse assessed as reduction in triglyceride level at 0.03 mg/kg, po", "type": "functional", "parameters": "scale not given: the % may be the effect or the level left"}, "Rattus norvegicus [4]": {"test_system": "Rattus norvegicus", "assay": "Toxicity in male Wistar rat assessed as glucose level at 30 mg/kg, po measured after 28 days (reference value: 70 +/- 3.49 mg/dl)", "type": "organism-based", "parameters": "dose 30 mg/kg, route oral", "details": "in vivo, 672 h"}, "Mus musculus [5]": {"test_system": "Mus musculus", "assay": "Hypolipidemic activity in Swiss albino mouse assessed as reduction in triglyceride level at 0.003 mg/kg, po", "type": "functional", "parameters": "scale not given: the % may be the effect or the level left"}, "Rattus norvegicus [6]": {"test_system": "Rattus norvegicus", "assay": "Toxicity in female Wistar rat assessed as […] level at 3 mg/kg, po measured after 28 days (reference value: 172.38 +/- 7.18 U/L)", "type": "organism-based", "parameters": "dose 3 mg/kg, route oral", "details": "in vivo, 672 h"}, "[7]": {"assay": "Cmax in fasting Wistar rat at 30 mg/kg, po", "type": "ADME, organism-based", "parameters": "dose 30 mg/kg, route oral", "details": "in vivo", "method_in_brief": "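Fasted male Wistar rats received one oral dose of 30 mg/kg. Plasma Cmax, T1/2 and Tmax are reported as mean ± SD of n = 3.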"}, "Rattus norvegicus [8]": {"test_system": "Rattus norvegicus", "assay": "Toxicity in female Wistar rat assessed as albumin level at 3 mg/kg, po measured after 28 days (reference value: 3.92 +/- 0.18 g.dl)", "type": "organism-based", "parameters": "dose 3 mg/kg, route oral", "details": "in vivo, 672 h"}, "Rattus norvegicus [9]": {"test_system": "Rattus norvegicus", "assay": "Toxicity in female Wistar rat assessed as urea level at 30 mg/kg, po measured after 28 days (reference value: 33.05 +/- 2.02 mg/dl)", "type": "organism-based", "parameters": "dose 30 mg/kg, route oral", "details": "in vivo, 672 h"}, "Rattus norvegicus [10]": {"test_system": "Rattus norvegicus", "assay": "Toxicity in male Wistar rat assessed as adrenal to body weight ratio at 3 mg/kg, po measured after 28 days (reference value: 0.018 +/- 0.001)", "type": "organism-based", "parameters": "dose 3 mg/kg, route oral", "details": "in vivo, 672 h"}, "Rattus norvegicus [11]": {"test_system": "Rattus norvegicus", "assay": "Toxicity in male Wistar rat assessed as kidney to body weight ratio at 3 mg/kg, po measured after 28 days (reference value: 0.745 +/- 0.012)", "type": "organism-based", "parameters": "dose 3 mg/kg, route oral", "details": "in vivo, 672 h"}, "Rattus norvegicus [12]": {"test_system": "Rattus norvegicus", "assay": "Toxicity in male Wistar rat assessed as brain to body weight ratio at 3 mg/kg, po measured after 28 days (reference value: 0.658 +/- 0.015)", "type": "organism-based", "parameters": "dose 3 mg/kg, route oral", "details": "in vivo, 672 h"}, "Rattus norvegicus [13]": {"test_system": "Rattus norvegicus", "assay": "Toxicity in male Wistar rat assessed as hemoglobin level at 30 mg/kg, po measured after 28 days (reference value: 13.66 +/- 0.23 g/dl)", "type": "organism-based", "parameters": "dose 30 mg/kg, route oral", "details": "in vivo, 672 h"}, "Rattus norvegicus [14]": {"test_system": "Rattus norvegicus", "assay": "Toxicity in female Wistar rat assessed as adrenal to body weight ratio at 3 mg/kg, po measured after 28 days (reference value: 0.028 +/- 0.001)", "type": "organism-based", "parameters": "dose 3 mg/kg, route oral", "details": "in vivo, 672 h"}, "Rattus norvegicus [15]": {"test_system": "Rattus norvegicus", "assay": "Toxicity in female Wistar rat assessed as adrenal to body weight ratio at 30 mg/kg, po measured after 28 days (reference value: 0.028 +/- 0.001)", "type": "organism-based", "parameters": "dose 30 mg/kg, route oral", "details": "in vivo, 672 h"}, "Mus musculus [16]": {"species_on_record": "Mus musculus", "assay": "Hypolipidemic activity in db/db mouse assessed as reduction in triglyceride level", "type": "functional"}}}
{"compound": "CCO[C@@H](Cc1ccc(OCCc2nc(-c3ccc(C)s3)oc2C)cc1)C(=O)O", "values": [{"measurement": "Activity", "setting": "Rattus norvegicus [1]", "result": 470.5, "unit": "U/L"}, {"measurement": "Ratio", "setting": "Rattus norvegicus [2]", "result": 0.46}, {"measurement": "Activity", "setting": "Mus musculus [3]", "result": 25.9, "unit": "%"}, {"measurement": "Activity", "setting": "Rattus norvegicus [4]", "result": 83.28, "unit": "mg/dL"}, {"measurement": "Activity", "setting": "Mus musculus [5]", "result": 41.5, "unit": "%"}, {"measurement": "Activity", "setting": "Rattus norvegicus [6]", "result": 248.13, "unit": "U/L"}, {"measurement": "Cmax", "setting": "[7]", "result": 91.7, "unit": "µg/mL"}, {"measurement": "Activity", "setting": "Rattus norvegicus [8]", "result": 4.03, "unit": "g/dL"}, {"measurement": "Activity", "setting": "Rattus norvegicus [9]", "result": 37.39, "unit": "mg/dL"}, {"measurement": "Ratio", "setting": "Rattus norvegicus [10]", "result": 0.015}, {"measurement": "Ratio", "setting": "Rattus norvegicus [11]", "result": 0.807}, {"measurement": "Ratio", "setting": "Rattus norvegicus [12]", "result": 0.72}, {"measurement": "Activity", "setting": "Rattus norvegicus [13]", "result": 12.46, "unit": "g/dL"}, {"measurement": "Ratio", "setting": "Rattus norvegicus [14]", "result": 0.02}, {"measurement": "Ratio", "setting": "Rattus norvegicus [15]", "result": 0.022}, {"measurement": "ED50", "setting": "Mus musculus [16]", "result": 0.0188, "unit": "mg/kg"}]}
